Experimental data as given in ChEMBL document CHEMBL4513216, “Probing the Open Global Health Chemical Diversity Library for Multistage-Active Starting Points for Next-Generation Antimalarials” (ACS Infect Dis, 2020).

test: Toxicity liver stage against HepG2, at 10uM; assay type: cell-based; set-up: test concentration 10 uM, cell line HepG2-A16-CD81EGFP; details: human, HepG2-A16-CD81EGFP cells; read-out: INHIBITION
Outline: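 Uninfected HepG2-A16-CD81EGFP cells, 3 × 10^3 per well, 1536-well, plated on prespotted compound at 10 μM final, parasite-free screening media added to match infected plates; puromycin 10 μM positive, DMSO 0.5% negative; run in parallel with 48 h PbLuc assay at 37 °C, 5% CO2; viability by CellTiter-Glo luminescence, normalized to controls.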

Row | Compound | cytotoxicity at 10 µM
1 | N#Cc1cnc(NC2CCN(C(=O)C3CC3)CC2)c(Cl)c1 | -7.32%
2 | Cc1nc(-c2ccsc2)ccc1C(=O)NCC(C)N1CCOCC1 (stereo unspecified) | -3.92%
3 | Cc1cc(-c2ccc(=O)n(C3CCN(C(=O)C4CCC4)CC3)n2)c(C)o1 | 4.22%
4 | O=S(=O)(c1ccc(F)cc1F)N1CCCCC1c1nnc2n1CCCC2 (stereo unspecified) | 2.22%
5 | COc1ccccc1C1(C(=O)NCCN2CCCCC2)CCOCC1 | -10.3%
6 | O=C(CCc1ccccn1)NCC(O)c1ccc(Cl)cc1Cl (stereo unspecified) | 8.54%
7 | CC(C)CN1CCC(C(=O)NCCNC(=O)c2ccco2)CC1 | -5.18%
8 | CC(C)CC(=O)N1CCN(Cc2cc(-c3ccncc3)nn2C)CC1 | -23.2%
9 | COc1cccc(C2CCCN2C(=O)CC2=CSC3=NCCCN23)c1 (stereo unspecified) | -0.277%
10 | CCOc1cc(C(=O)N2CCCC(c3nc(C)c(C)s3)C2)ccn1 (stereo unspecified) | -3.92%
11 | CN(C)c1ncccc1C(=O)N1CCCC1Cn1cccn1 (stereo unspecified) | -2.83%
12 | CCCOc1cc(F)ccc1NC(=O)NCc1noc(C)n1 | 7.83%
13 | Cc1ccc(Oc2ccc(NC(=O)NCC3CCOC3)cn2)cc1C (stereo unspecified) | -5.28%
14 | Cc1nn(C)c(C)c1CN1CCCC1c1nccc(CN(C)C)n1 (stereo unspecified) | -28.1%
15 | FC(F)(F)c1ccccc1CN1CCOC[C@H](Oc2cccnc2)C1 | 4.3%
16 | CCCNC(=O)CCNc1cncc(-n2nc(C)cc2C)n1 | 5.3%
17 | CN(Cc1cnn(C)c1)C(=O)NCc1cc(Br)cs1 | -10.1%
18 | Cn1nnc2c1CCN(Cc1ccco1)C2COCc1ccccc1 (stereo unspecified) | -133%
19 | Cc1nn(C)c(C)c1C(=O)N1CCN(C(=O)CC2CCCCC2)CC1 | -2.55%

Row | Compound | cytotoxicity at 10 µM
20 | O=c1oc(-c2cccs2)nn1CC(O)c1ccc(F)cc1 (stereo unspecified) | 20.4%
21 | Cc1ccc(NCCNC(=O)c2cc(CC(C)C)n[nH]2)nn1 | 0.37%
22 | O=C(Nc1nnc(C2CC2)s1)NC1CCOc2ccccc21 (stereo unspecified) | 24.2%
23 | O=C1CSC(c2ccsc2)c2c(n(C3CCCC3)[nH]c2=O)N1 (stereo unspecified) | -11.6%
24 | CS(=O)(=O)c1ccc(CNC(=O)NCc2cc[nH]n2)cc1 | 1.22%
25 | CN(Cc1ccc(Br)o1)C(=O)Nc1cccnc1 | -7.91%
26 | CCS(=O)(=O)c1ccccc1N1CCC(NC(=O)C2CC2)CC1 | -1.58%
27 | Cc1ccncc1C(=O)N1CCCC(C(=O)CCc2ccccc2)C1 (stereo unspecified) | 18%
28 | CC[C@H]1CN(C(=O)c2cnc(CN3CCCC3)s2)CC[C@@]1(C)O | -16%
29 | CCn1cc(CN2CCCC(c3[nH]ncc3-c3ccc(F)cc3)C2)cn1 (stereo unspecified) | 1.63%
30 | COCCN(CCN(C)C)C(=O)NC1CCc2ccccc2C1 (stereo unspecified) | -5.17%
31 | CC(NCc1ccccc1O)c1ccc(-n2ccnc2)cc1 (stereo unspecified) | -46.9%
32 | Cc1oc(-c2ccco2)nc1CC(=O)NCC(C)(C)N(C)C | -13.9%
33 | CCN(Cc1ccncc1)CC1(O)CCN(C(=O)c2cccc(C)n2)C1 (stereo unspecified) | -4.08%
34 | COC[C@@]12CCO[C@@H]1CCN(C(=O)C1CCOCC1)C2 | -106%
35 | COCCC(=O)NCCn1nc(C2CCNC2)c2cccnc21 (stereo unspecified) | -16.5%
36 | Cc1cc(CNCC2CCCN(C(=O)OC(C)(C)C)C2)no1 (stereo unspecified) | 6.22%
37 | O=C(O)CCc1cc2n(n1)CCCN(C(=O)c1cc3ccccc3s1)C2 | 0.45%
38 | CCC[C@H]1CN(Cc2cncn2C)C[C@@H]1NC(=O)C1(COC)CCC1 | -8.26%

Row | Compound | cytotoxicity at 10 µM
39 | CCC1CN(C(=O)c2ccc(=O)[nH]n2)CCC(=O)N1Cc1ccccc1 (stereo unspecified) | 10.4%
40 | Cc1ccc(-c2nc(CNc3ccc(C(N)=O)c(C)c3)cs2)o1 | 23.9%
41 | CN1CCCC(N(C)C(=O)c2ccc(NC(=O)c3ccc[nH]3)cc2)C1 (stereo unspecified) | -11.4%
42 | CNC(=O)Nc1cc(-c2ccc(Br)cc2)nn1CCO | -1.35%
43 | CC(C)Cc1nc(OCC(N)=O)c(C#N)c2c1CCCC2 | -9.53%
44 | Cc1c(C(=O)NCC2CCS(=O)(=O)C2)cnn1-c1ccccc1 (stereo unspecified) | -10.2%
45 | N#Cc1ccc(NCCNc2ccc(C(F)(F)F)cn2)nc1 | 73%
46 | COC(=O)c1cc(C(=O)N2CCOCC2(C)C)n(-c2ccccc2)n1 | -10.2%
47 | Cc1nn(CC(C)C)c(N(C)C)c1CNCc1cccc2c1OCO2 | -10.2%
48 | Cc1[nH]/c(=N\C(=O)c2csc(NC3CCCC3)n2)sc1C | 38.8%
49 | Cc1cnc(N2CCc3c(CN(C)Cc4ccco4)cncc3C2)nc1 | 4.15%
50 | O=S1(=O)CCN(c2nc(C3CC3)ns2)CC1 | 2.37%
51 | O=S(=O)(C1CC1)N1CCC2(CCCN(Cc3ccccn3)C2)C1 (stereo unspecified) | -0.336%
52 | COc1ccc(-c2cc(CC3(NCc4ccc(C)o4)COC3)no2)cc1 | -5.88%
53 | NC(=O)COc1ccc(CNCc2ccc(F)cc2F)cc1 | -14.4%
54 | CCN1CCN(CC(C)(O)c2cccc(C(F)(F)F)c2)CC1 (stereo unspecified) | -11.4%
55 | Cc1ncncc1C(=O)N1CCCC1c1c(C)nn(C)c1Cl (stereo unspecified) | -12.2%
56 | O=C(c1ccncc1)N1C[C@H]2CC[C@@H](C1)N(C(=O)C1CCCC1)C2 | 6.77%
